Experimental data as given in ChEMBL document CHEMBL1145109, “Discovery of 4-benzoyl-1-[(4-methoxy-1H- pyrrolo[2,3-b]pyridin-3-yl)oxoacetyl]-2- (R)-methylpiperazine (BMS-378806): a novel HIV-1 attachment inhibitor that interferes with CD4-gp120 interactions” (J Med Chem, 2003).

Legend:
[1] = Inhibitory activity of compound against LAI (T) tropic virus that utilizes the CXCR-4 co-receptor was determined; assay type: functional
[2] = The maximum plasma concentration of compound after paroral administration of 10 (mg/kg) polyethelene glycol in monkey was determined; assay type: ADME, organism-based; design: dose 10 mg/kg, route oral; details: simiiformes, po
Outline: (§1)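 Given to rat, dog and cynomolgus monkey as a solution in poly(ethylene glycol) 400/ethanol (90:10 v/v), by intravenous and oral (po) dosing. The iv/po dose pairs in mg/kg were 5/5 or 1/5 in rat and 2/10 or 0.67/3.4 in dog and monkey. Plasma sampling gave Fpo (%), oral Cmax (µM), CLtot (mL/min/kg) and Vss (L/kg).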

[3] = tested on: Human immunodeficiency virus 1; test: Inhibitory activity of compound in MT-2 cells against JRFL (M) Macrophage tropic virus that utilizes the CCR5 was determined; assay type: functional, organism-based
[4] = The maximum plasma concentration of compound after peroral administration of 5(mg/kg) polyethelene glycol in rat was determined; assay type: ADME, organism-based; design: dose 5 mg/kg, route oral; details: po; outline: as §1
[5] = Oral bioavailability after paroral administration of 10 (mg/kg) polyethelene glycol in dog was determined; assay type: ADME, organism-based, Canis lupus familiaris; details: in vivo; outline: as §1
[6] = The volume of distribution of compound was determined in rat; assay type: ADME, organism-based; details: in vivo, read-out: Vss; outline: as §1
[7] = Cytotoxicity activity of compound in MT-2 cells against LAI (T) tropic virus that utilizes the CXCR-4 co-receptor virus was determined; assay type: functional; details: MT2
Outline: (§2)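 CC50 in µM, measured as cytotoxicity toward the host cells used for the antiviral assays, either MT-2 or PM1 cells.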

[8] = The total clearance time in monkey was determined; assay type: ADME, organism-based; details: simiiformes, in vivo; read-out: CLtotal; outline: as §1
[9] = tested on: Human immunodeficiency virus 1; test: Inhibitory activity of compound against TLAV (dual) virus that utilizes both CXR4 and CCR5 co-receptor virus was determined; assay type: functional, organism-based; details: Human immunodeficiency virus 1, TLAV
[10] = The volume of distribution of compound was determined in monkey; assay type: ADME, organism-based; details: simiiformes, in vivo; read-out: Vss; outline: as §1
[11] = The total clearance time in dog was determined; assay type: ADME, organism-based, Canis lupus familiaris; details: in vivo, read-out: CLtotal; outline: as §1
[12] = The maximum plasma concentration of compound after paroral administration of 10 (mg/kg) polyethelene glycol in dog was determined; assay type: ADME, organism-based, Canis lupus familiaris; design: dose 10 mg/kg, route oral; details: po; outline: as §1
[13] = Oral bioavailability after peroral administration of 5(mg/kg) polyethelene glycol in rat was determined; assay type: ADME, organism-based; details: in vivo; outline: as §1
[14] = tested on: Human immunodeficiency virus 1; test: Inhibitory activity of compound against SF-2 (T) tropic virus that utilizes the CXCR-4 co-receptor was determined; assay type: functional, organism-based, sf-2 tropic virus
[15] = tested on: Human immunodeficiency virus 1; test: Cytotoxicity activity of compound against BAl (M) Macrophage tropic virus that utilizes the CCR5 virus was determined; assay type: functional; details: Human immunodeficiency virus 1, CCR5; outline: as §2
[16] = Oral bioavailability after paroral administration of 10 (mg/kg) polyethelene glycol in monkey was determined; assay type: ADME, organism-based; details: primates, in vivo; outline: as §1
[17] = Inhibitory activity of compound against NL4-3 (T) tropic virus that utilizes the CXCR-4 co-receptor was determined; assay type: functional, nl4-3 tropic virus
[18] = The volume of distribution of compound a was determined in dog; assay type: ADME, organism-based, Canis lupus familiaris; details: in vivo, read-out: Vss; outline: as §1
[19] = tested on: Human immunodeficiency virus 1; test: Cytotoxicity activity of compound against TLAV (dual) virus that utilizes both CXR4 and CCR5 co-receptor virus was determined; assay type: functional; details: Human immunodeficiency virus 1, TLAV; outline: as §2
[20] = The total clearance time in rat was determined; assay type: ADME, organism-based; details: in vivo, read-out: CLtotal; outline: as §1
[21] = tested on: Human immunodeficiency virus 1; test: Inhibitory activity of compound against BAl (M) Macrophage tropic virus that utilizes the CCR5 co-receptor was determined; assay type: functional, organism-based; details: Human immunodeficiency virus 1, CCR5
[22] = tested on: Human immunodeficiency virus 1; test: Cytotoxicity activity of compound in MT-2 cells against TLAV (dual) virus that utilizes both CXR4 and CCR5 co-receptor virus was determined; assay type: functional; details: Human immunodeficiency virus 1, TLAV, MT2; outline: as §2
[23] = tested on: Human immunodeficiency virus 1; test: Inhibitory activity of compound against SF-162 (M) Macrophage tropic virus that utilizes the CCR5 was determined; assay type: functional, organism-based, sf-162 macrophage tropic virus; details: Human immunodeficiency virus 1, CCR5
[24] = tested on: Human immunodeficiency virus 1; test: Cytotoxicity activity of compound in PM1 cells against BAl (M) Macrophage tropic virus that utilizes the CCR5 virus was determined; assay type: functional; details: Human immunodeficiency virus 1, PM1; outline: as §2
[25] = The maximum plasma concentration of compound after paroral administration of 3.4(mg/kg) polyethelene glycol in monkey was determined; assay type: ADME, organism-based; design: dose 3.4 mg/kg, route oral; details: simiiformes, po; outline: as §1
[26] = The maximum plasma concentration of compound after paroral administration of 3.4(mg/kg) polyethelene glycol in dog was determined; assay type: ADME, organism-based, Canis lupus familiaris; design: dose 3.4 mg/kg, route oral; details: po; outline: as §1
[27] = Oral bioavailability after paroral administration of 3.4(mg/kg) polyethelene glycol in dog was determined; assay type: ADME, organism-based, Canis lupus familiaris; details: in vivo
Outline: (§3)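 Oral dosing as a solution in PEG 400/ethanol (90:10 v/v). Separate iv arms were used for comparison: rat 1 mg/kg iv vs 5 mg/kg po, dog and cynomolgus monkey 0.67 mg/kg iv vs 3.4 mg/kg po. Oral bioavailability (Fpo, %) was derived from plasma exposure after oral relative to intravenous dosing.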

[28] = Oral bioavailability after paroral administration of 3.4(mg/kg) polyethelene glycol in monkey was determined; assay type: ADME, organism-based; details: primates, in vivo; outline: as §3
[29] = The maximum plasma concentration of compound after paroral administration of 5(mg/kg) polyethelene glycol in rat was determined; assay type: ADME, organism-based; design: dose 5 mg/kg, route oral; details: po; outline: as §1
[30] = The volume of distribution of compound was determined in dog; assay type: ADME, organism-based, Canis lupus familiaris; details: in vivo, read-out: Vss; outline: as §1
[31] = Oral bioavailability after paroral administration of 5(mg/kg) polyethelene glycol in rat was determined; assay type: ADME, organism-based; details: in vivo; outline: as §3
[32] = tested on: Human immunodeficiency virus 1; test: Inhibitory activity of compound against JRFL (M) Macrophage tropic virus that utilizes the CCR5 was determined; assay type: functional, organism-based; details: Human immunodeficiency virus 1, CCR5
[33] = The volume of distribution of compound against rat was determined; assay type: ADME, organism-based; details: in vivo, read-out: Vss; outline: as §1

EC50 [1]	clearance [8]	EC50 [9]	Vd [10]	clearance [11]	EC50 [14]	EC50 [17]	clearance [20]	EC50 [21]	EC50 [23]	Structure (SMILES)	CC50 [7]	CC50 [22]	CC50 [24]	further results
2.93 nM	3.1 mL/min/kg	13.6 nM	0.24 L/kg	2.4 mL/min/kg	62.4 nM	30.8 nM	48 mL/min/kg	18.1 nM	–	O=C(C(=O)N1CCN(C(=O)c2ccccc2)CC1)c1c[nH]c2cccc(F)c12	146 µM	–	–	Cmax [2]: 34 µM; EC50 [3]: 2.39 nM; Cmax [4]: 150 nM; bioavailability [5]: 100%; Vd [6]: 0.99 L/kg; Cmax [12]: 18 µM; bioavailability [13]: 9.4%; CC50 [15]: 52.5 µM; bioavailability [16]: 100%; Vd [18]: 1.8 L/kg; CC50 [19]: 146 µM
86 nM	–	149 nM	–	–	1030 nM	5130 nM	–	28700 nM	230 nM	O=C(C(=O)N1CCN(C(=O)c2ccccc2)CC1)c1c[nH]c2ccccc12	145 µM	145 µM	> 200 µM	–
2.68 nM	10 mL/min/kg	0.85 nM	0.39 L/kg	5.2 mL/min/kg	26.5 nM	2.94 nM	32 mL/min/kg	15.5 nM	3.46 nM	COc1ccnc2[nH]cc(C(=O)C(=O)N3CCN(C(=O)c4ccccc4)C[C@H]3C)c12	> 300 µM	> 300 µM	> 300 µM	Cmax [25]: 510 nM; Cmax [26]: 7.4 µM; bioavailability [27]: 77%; bioavailability [28]: 24%; Cmax [29]: 220 nM; Vd [30]: 0.47 L/kg; bioavailability [31]: 19%; EC50 [32]: 1.47 nM; Vd [33]: 0.56 L/kg
